Assay outcomes deposited in PubChem by The Scripps Research Institute Molecular Screening Center.
SIAE primary – inhibitors of human sialic acid acetylesterase SIAE. inhibition, % at 9.66 µM. SIAE FP-Rh probe binding, fluorescence polarization. AID 1053197. 0.69% of 370,000 active. Q9HAT2;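 active means inhibition above a cutoff: mean of compounds within the control limits plus 3 SD of those, cut at about 17% in these data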;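 further: 0% = plate median of compound wells and 100% = probe without SIAE protein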
PAD4 FP inh – PAD4 (human) enzyme inhibition. 0.41% of 330,000 active. AID 485272. recombinant PAD4, RCA probe fluorescence polarization. inhibition, % at 6.36 µM;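 active means percent inhibition above a cutoff equal to the mean of all tested compounds plus 3 SD, cut at about 15% in these data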;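 further: 0% = PAD4 with RCA probe and DMSO and 100% = probe without PAD4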
TDP2 inh – blocks human TDP2 phosphodiesterase activity | recombinant TDP2, T5PNP hydrolysis, p-nitrophenol absorbance 415 nm | inhibition, % at 12.8 µM | 0.34% of 370,000 active | AID 720702;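 active means inhibition above the mean of all tested compounds plus 3 SD, set per campaign, cut at about 25% in these data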;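 further: 0% = DMSO with enzyme and 100% = buffer with substrate but no TDP2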
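Incubation: 2 h at 37 °C; Test system: recombinant human TDP2; Quantity: enzyme 120 nM; Read-out basis: percent inhibition; Medium: 50 mM Tris-HCl pH 7.5 with Mg2+, KCl, DTT, BSA; Repeats: single replicate; Compound: 12.8 µM single point, 1% DMSO; Signal: epi absorbance; Reagent: 5 mM T5PNP chromogenic substrate; Benchmarks: no-enzyme high, DMSO-plus-enzyme low.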
HTRA1 inh – inhibitors of human serine peptidase HTRA1. recombinant HTRA1, FP-rhodamine activity-based probe, fluorescence polarization. 0.5% of 340,000 active. inhibition, % at 5.96 µM. AID 504803. Q92743; in the data active means inhibition above about 36%;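 further: 0% = enzyme with DMSO and 100% = wells lacking enzyme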
Target sequence (Q92743 whole entry, looked up): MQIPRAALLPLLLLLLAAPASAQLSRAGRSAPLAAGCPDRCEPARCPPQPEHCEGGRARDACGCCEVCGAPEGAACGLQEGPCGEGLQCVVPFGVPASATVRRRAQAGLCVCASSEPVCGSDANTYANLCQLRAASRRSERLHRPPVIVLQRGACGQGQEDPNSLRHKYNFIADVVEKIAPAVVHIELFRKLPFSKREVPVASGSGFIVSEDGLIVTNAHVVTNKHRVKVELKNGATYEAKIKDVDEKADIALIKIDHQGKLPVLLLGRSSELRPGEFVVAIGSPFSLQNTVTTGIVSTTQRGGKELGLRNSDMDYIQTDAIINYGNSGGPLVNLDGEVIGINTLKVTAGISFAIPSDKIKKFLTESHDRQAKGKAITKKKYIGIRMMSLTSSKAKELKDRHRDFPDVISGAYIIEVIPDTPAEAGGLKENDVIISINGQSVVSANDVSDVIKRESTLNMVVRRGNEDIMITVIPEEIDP
TCR-CD3 inh – blocks the human TCR-CD3 interaction; 0.37% of 360,000 active; AID 651800; inhibition, % at 9.4 µM; TAMRA-labeled TCR probe fluorescence, biochemical; in the data active means inhibition above about 19%;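 further: recombinant mutant TCR 2C K166C tagged with TAMRA read by polarization; 0% = receptor in buffer alone and 100% = receptor with positive control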
ABHD4 inh – ABHD4 (mouse) inhibition, primary FP screen | 0.54% of 370,000 active | purified mABHD4, FP-Rh probe fluorescence polarization | inhibition, % at 8.92 µM;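 active means inhibition exceeding the mean over every tested compound plus 3 SD, cut at about 30% in these data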;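 further: 0% = plate median of compound wells and 100% = S159A mutant with DMSO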
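Material: mouse ABHD4 enzyme, wild type; Benchmarks: S159A mutant high control, sample median low control; Buffer or medium: HEPES pH 7.0, NaCl, Pluronic buffer; Signal: fluorescence polarization; Read-out: percent inhibition of probe binding, normalized to plate controls; Timing: pre-incubation 45 min, probe exposure 60 min, at 25 °C; Dosing: 8.92 µM, single dose.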
SIAE confirm – confirmation of human SIAE inhibitors; inhibition, % at 9.66 µM; 13% of 2,300 active; shares compounds with SIAE primary; SIAE FP-Rh activity-based probe, fluorescence polarization; AID 1117263;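 active means mean inhibition of the replicates above the hit cutoff set in the primary screen, cut at about 17% in these data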;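 further: 0% = SIAE with DMSO and probe and 100% = probe without SIAE; inhibitors lower polarization as more probe stays unbound to SIAE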
An asterisk follows results filed as active; x = not tested or not shown. Most compounds without a hit are left out; they make up all but 2% or so of the library.

SMILES | SIAE primary | PAD4 FP inh | TDP2 inh | HTRA1 inh | TCR-CD3 inh | ABHD4 inh | SIAE confirm
COCCNc1oc(-c2ccc(C)cc2)nc1C#N | -3.5 | 3.0 | -5.0 | -3.3 | 0.7 | -9.2 | x
COc1ccc(Br)cc1CNC(=O)Nc1cccs1 | 18.8* | 1.4 | 10.3 | -9.3 | 2.3 | -0.7 | 3.3
CN(c1cccnc1)c1ccc(NC(=O)Cc2cn(Cc3ccccc3)c3ccccc23)cc1Br | 20.6* | x | -1.8 | x | 1.9 | 17.6 | 24.4*
N/C(=N\OC(=O)c1ccc(F)cc1)c1cccc([N+](=O)[O-])c1 | 10.8 | 0.5 | 11.2 | -3.8 | 5.6 | -6.0 | x
C/C(=N/NC(=O)CSc1nc2ccccc2s1)c1ccncc1 | -4.8 | 3.9 | 1.2 | -9.1 | -5.0 | -8.3 | x
N#C/C(=C\Nc1ccccc1O)c1nc2ccccc2o1 | 17.8* | 1.6 | -7.2 | -12.8 | 4.5 | 17.6 | -10.2
CC(c1ccccc1C(=O)O)c1cc(F)cc2ccccc12 (centres undefined) | 0.5 | x | 2.4 | x | 7.3 | -4.0 | x
CCn1c(C)cc2c(c1=O)C(c1ccncc1)C(C#N)=C(N)O2 (centres undefined) | -1.5 | 1.6 | -2.6 | -2.0 | -0.4 | 2.2 | x
O=[N+]([O-])c1ccc(N/N=C/c2c[nH]c3ccccc23)cc1 | 7.6 | -23.5 | 2.5 | 31.5 | -17.1 | 10.5 | x
CCOC(=O)c1cnc(SCC(=O)OCC(=O)NC2CCS(=O)(=O)C2)nc1N (centres undefined) | 18.0* | -3.2 | 6.6 | -2.1 | -2.9 | 6.0 | -5.3
COc1ccc(CN2C[C@@H](CO)O[C@@H](n3cnc4c(NCc5cc(OC)c(OC)c(OC)c5)ncnc43)C2)cc1 | 2.2 | x | -0.9 | x | 0.1 | 0.3 | x
CC(=O)CC[C@H]1CC[C@]2(CCCN(C(=O)c3ccco3)C2)O1 | -0.8 | x | 4.9 | x | x | 0.6 | x
O=S(=O)(NCC(Nc1ccc(Cl)cc1)c1ccccc1)c1ccc(Cl)cc1 (centres undefined) | 18.9* | 0.1 | -14.3 | -39.6 | -2.9 | -31.8 | 11.5
CCCCN(C(=O)C1=COCCO1)c1c(N)n(CCC)c(=O)[nH]c1=O | 20.4* | 2.2 | -4.3 | 7.9 | 2.5 | 0.3 | -5.7
CN1CC(=O)N(CC(=O)Nc2cc(Cl)cc(Cl)c2)C1=O | -5.8 | -3.2 | 7.7 | -1.8 | -4.0 | 0.8 | x
C=CCNc1nc(NCc2cccc(OC)c2)c2sc(-c3ccccc3)cc2n1 | 20.5* | x | 1.7 | x | -5.4 | 11.7 | 2.5
CN(C)c1ccc(CNc2ccc3c(c2)ncn3C(C)(C)C)cc1 | 18.5* | -2.5 | 0.9 | 11.5 | 3.1 | 2.6 | 3.4
CC(C)(Oc1ccc(Cl)cc1)C(=O)O/N=C(\N)c1ccncc1 | 17.9* | 0.9 | 1.7 | -7.3 | 1.8 | -1.4 | 0.9
O=C(CN1NS(=O)(=O)c2ccccc2C1=O)Nc1ccccc1OC(F)F | 18.8* | 1.3 | 11.6 | -1.1 | 5.7 | 3.4 | 2.5
CC1=C(C(=O)Nc2cc(C(=O)N3CCN(c4ccc(Cl)cc4)CC3)ccc2C)SCCO1 | 19.2* | x | -0.9 | -4.6 | 1.6 | 7.7 | -0.9
COCCNc1nc(NCCOc2ccccc2)c2sc(-c3ccccc3)cc2n1 | 22.0* | x | 8.5 | x | -1.5 | 22.4 | 21.2*
Cc1nonc1CN(C)C(=O)CC1C(=O)NCCN1Cc1cccc(C(F)(F)F)c1 (centres undefined) | 8.7 | -6.3 | 2.6 | 5.6 | 3.6 | -0.7 | x
CN(C)N1C(N)=C(C#N)C(c2ccc(F)cc2)C2=C1CCCC2=O (centres undefined) | 18.9* | -0.2 | 11.0 | 0.4 | -5.4 | 2.4 | 4.9
COc1ccccc1NC(=O)C1=C(C)Nc2nc(-c3cccs3)nn2C1c1cccnc1 (centres undefined) | 18.0* | -2.9 | 5.9 | -9.1 | -4.2 | -1.4 | 0.4
